# Test results reported in ChEMBL document CHEMBL4196073, “The aminopyridine-3,5-dicarbonitrile core for the design of new non-nucleoside-like agonists of the human adenosine A2B receptor” (Eur J Med Chem, 2018).
# Calls of active or inactive are those of the source. The rule behind the calls is not given here.
# How the values were obtained:
# Adenosine receptor A1 = target: T1, Adenosine receptor A1 (Homo sapiens, UniProt P30542); test: Displacement of [3H]DPCPX from human adenosine A1 receptor expressed in CHO cell membranes after 90 mins by scintillation counting analysis
# T1 sequence (P30542 whole entry): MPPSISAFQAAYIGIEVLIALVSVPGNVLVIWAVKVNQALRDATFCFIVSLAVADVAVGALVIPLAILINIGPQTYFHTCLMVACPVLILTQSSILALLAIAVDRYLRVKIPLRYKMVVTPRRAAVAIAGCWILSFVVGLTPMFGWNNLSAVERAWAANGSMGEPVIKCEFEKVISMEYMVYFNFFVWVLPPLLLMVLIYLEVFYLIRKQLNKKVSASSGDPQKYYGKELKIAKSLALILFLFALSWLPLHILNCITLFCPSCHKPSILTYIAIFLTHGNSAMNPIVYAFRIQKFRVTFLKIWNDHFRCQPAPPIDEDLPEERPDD
# Outline: (§1)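 Hypotonic-lysed (5 mM Tris HCl, 1 mM EDTA, pH 7.4), 40000 g pelleted hA1-CHO membranes, 50 µg protein/100 µl, with 1 nM [3H]DPCPX, 90 min, 25°C, 50 mM Tris HCl pH 7.4; nonspecific with 1 µM DPCPX; GF/B filtration, scintillation. Ki via Cheng–Prusoff, four assays in triplicate; I% at 1 μM.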
# [1] = target: T2, Adenosine receptor A2b (Homo sapiens) (UniProt P29275); test: Agonist activity at human adenosine A2B receptor expressed in CHO cell membranes assessed as induction of cAMP accumulation at 1 uM by AlphaScreen assay relative to NECA; type: functional, cell-based
# T2 sequence (whole entry): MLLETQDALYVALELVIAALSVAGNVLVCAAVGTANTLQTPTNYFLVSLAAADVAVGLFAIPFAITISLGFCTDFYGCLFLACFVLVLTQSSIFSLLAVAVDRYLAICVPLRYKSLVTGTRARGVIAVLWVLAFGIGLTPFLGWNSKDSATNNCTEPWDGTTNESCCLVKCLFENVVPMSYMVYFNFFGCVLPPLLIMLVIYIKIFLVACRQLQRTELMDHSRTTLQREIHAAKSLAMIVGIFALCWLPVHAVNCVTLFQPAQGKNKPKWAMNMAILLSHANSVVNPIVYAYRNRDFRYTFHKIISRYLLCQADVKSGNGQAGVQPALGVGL
# Outline: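 Whole adherent hA2B-transfected CHO cells (DMEM/F12, 10% FCS, G418), trypsin-detached, in HBSS with 5 mM HEPES, 0.5 mM Ro 20-1724, 0.1% BSA; test compound at 1 μM alone; cAMP by AlphaScreen; efficacy expressed relative to NECA 1 μM taken as 100%.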
# Adenosine receptor A2a [2] = target: T3, Adenosine receptor A2a (Homo sapiens, UniProt P29274); test: Displacement of [3H]-ZM241385 from human adenosine A2A receptor expressed in CHO cell membranes at 1 uM after 60 mins by scintillation counting analysis
# T3 sequence (P29274 whole entry): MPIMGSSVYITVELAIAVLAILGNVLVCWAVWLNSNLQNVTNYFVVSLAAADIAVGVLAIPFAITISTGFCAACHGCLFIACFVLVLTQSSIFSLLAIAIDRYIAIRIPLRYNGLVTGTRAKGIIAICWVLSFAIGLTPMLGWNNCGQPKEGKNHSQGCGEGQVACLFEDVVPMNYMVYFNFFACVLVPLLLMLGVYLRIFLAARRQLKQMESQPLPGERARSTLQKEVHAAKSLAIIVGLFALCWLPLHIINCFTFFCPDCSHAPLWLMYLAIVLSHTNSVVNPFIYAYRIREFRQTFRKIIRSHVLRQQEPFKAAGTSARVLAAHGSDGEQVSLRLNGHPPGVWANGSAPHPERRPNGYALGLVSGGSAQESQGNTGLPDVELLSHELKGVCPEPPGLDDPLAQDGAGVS
# [3] = target: T4, Adenosine receptor A3 (Homo sapiens) (UniProt P0DMS8); test: Displacement of [125I]-ABMECA from human adenosine A3 receptor expressed in CHO cell membranes at 1 uM after 120 mins by scintillation counting analysis
# T4 sequence (whole entry): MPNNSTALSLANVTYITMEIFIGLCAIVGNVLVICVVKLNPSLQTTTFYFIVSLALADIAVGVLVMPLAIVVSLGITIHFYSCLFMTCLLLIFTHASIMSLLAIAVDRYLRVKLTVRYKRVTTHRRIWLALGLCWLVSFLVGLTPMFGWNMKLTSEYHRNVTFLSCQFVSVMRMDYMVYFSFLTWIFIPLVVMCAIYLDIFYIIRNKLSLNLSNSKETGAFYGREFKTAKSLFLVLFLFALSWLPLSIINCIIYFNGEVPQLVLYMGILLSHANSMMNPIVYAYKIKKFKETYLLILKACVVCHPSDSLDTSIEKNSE
# Outline: (§2)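 Membranes of hA3-CHO cells, 50 µg protein/100 µl, incubated 120 min at 4°C with 0.5 nM [125I]AB-MECA in 50 mM Tris HCl pH 7.4, 10 mM MgCl2, 1 mM EDTA; 1 µM AB-MECA for nonspecific; filter separation, counted. Ki by Cheng–Prusoff, four assays in triplicate; I% at 1 μM.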
# Adenosine receptor A2b = target: T5, Adenosine receptor A2b (Homo sapiens, UniProt P29275); test: Agonist activity at human adenosine A2B receptor expressed in CHO cell membranes assessed as induction of cAMP accumulation by AlphaScreen assay; type: functional, cell-based
# T5 sequence (P29275 whole entry): T2 sequence (whole entry)
# Outline: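 Intact hA2B-transfected CHO cells, trypsin-detached, stimulated in HBSS/5 mM HEPES/0.5 mM Ro 20-1724/0.1% BSA with compound alone at 1 nM–1 μM; cAMP read by AlphaScreen kit; EC50 from four separate assays each in triplicate, mean ± SEM.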
# [4] = target: T6, Adenosine receptor A1 (Homo sapiens) (UniProt P30542); test: Displacement of [3H]DPCPX from human adenosine A1 receptor expressed in CHO cell membranes at 1 uM after 90 mins by scintillation counting analysis; outline: as §1
# T6 sequence (whole entry): T1 sequence (P30542 whole entry)
# [5] = target: T2, Adenosine receptor A2b (Homo sapiens); test: Antagonist activity at human adenosine A2B receptor expressed in CHO cell membranes assessed as inhibition of NECA-stimulated cAMP accumulation at 1 uM by AlphaScreen assay; type: functional, cell-based
# Outline: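 hA2B-transfected CHO cells in HBSS, 5 mM HEPES, 0.5 mM Ro 20-1724, 0.1% BSA; compound at 1 μM given with NECA 100 nM; cAMP production measured by AlphaScreen.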
# Homo sapiens [6] = organism: Homo sapiens; test: Selectivity index, ratio of Ki for human adenosine A1 receptor to EC50 for human adenosine A2B receptor
# Homo sapiens [7] = organism: Homo sapiens; test: Selectivity index, ratio of Ki for human adenosine A3 receptor to EC50 for human adenosine A2B receptor
# Adenosine receptor A3 = target: T7, Adenosine receptor A3 (Homo sapiens, UniProt P0DMS8); test: Displacement of [125I]-ABMECA from human adenosine A3 receptor expressed in CHO cell membranes after 120 mins by scintillation counting analysis; outline: as §2
# T7 sequence (P0DMS8 whole entry): T4 sequence (whole entry)
# Homo sapiens [8] = organism: Homo sapiens; test: Selectivity index, ratio of Ki for human adenosine A2A receptor to EC50 for human adenosine A2B receptor
# Adenosine receptor A2a [9] = target: T3, Adenosine receptor A2a; test: Displacement of [3H]-ZM241385 from human adenosine A2A receptor expressed in CHO cell membranes after 60 mins by scintillation counting analysis
SMILES,Ki (Adenosine receptor A1),Efficacy [1],inhibition (Adenosine receptor A2a [2]),inhibition [3],EC50 (Adenosine receptor A2b),inhibition [4],inhibition [5],Selectivity Index (Homo sapiens [6]),Selectivity Index (Homo sapiens [7]),Ki (Adenosine receptor A3),Selectivity Index (Homo sapiens [8]),Ki (Adenosine receptor A2a [9])
N#Cc1c(N)nc(SCC(=O)NO)c(C#N)c1-c1ccc(OCC2CC2)cc1,0.536 µM,20%,1%,31%,,,,,,,,
N#Cc1c(N)nc(SCC(=O)NCO)c(C#N)c1-c1ccc(OCC2CC2)cc1,,57%,1%,8%,0.182 µM,10%,,,,,,
N#Cc1c(N)nc(SCC2=NCCN2)c(C#N)c1-c1ccc(OCC2CC2)cc1,0.483 µM,7%,14%,6%,,,inactive,,,,,
N#Cc1c(N)nc(SCc2ncn[nH]2)c(C#N)c1-c1ccc(OCC2CC2)cc1,0.338 µM,50%,1%,1%,0.051 µM,,,,,,,
CNC(=O)CSc1nc(N)c(C#N)c(-c2ccc(OCC3CC3)cc2)c1C#N,,63%,1%,3%,0.094 µM,14%,,,,,,
N#Cc1c(N)nc(SCC(N)=O)c(C#N)c1-c1ccc(OCC2CCC2)cc1,,5%,5%,1%,,1%,inactive,,,,,
COC(=O)CSc1nc(N)c(C#N)c(-c2ccc(OCC3CC3)cc2)c1C#N,,1%,1%,1%,,23%,inactive,,,,,
COC(=O)c1cccc(CSc2nc(N)c(C#N)c(-c3ccc(OCC4CC4)cc3)c2C#N)c1,0.066 µM,27%,1%,4%,0.347 µM,,,,,,,
C=CCOc1ccc(-c2c(C#N)c(N)nc(SCc3ccn[nH]3)c2C#N)cc1,0.044 µM,7%,8%,13%,,,inactive,,,,,
C=C(C)COc1ccc(-c2c(C#N)c(N)nc(SCC(N)=O)c2C#N)cc1,0.872 µM,2%,31%,4%,,,,,,,,
N#Cc1c(N)nc(SCc2ncc[nH]2)c(C#N)c1-c1ccc(OCC2CC2)cc1,0.235 µM,70%,,,0.0095 µM,,,25,50,0.474 µM,80,0.764 µM
N#Cc1c(N)nc(SCc2cnc[nH]2)c(C#N)c1-c1ccc(OCC2CC2)cc1,,50%,7%,1%,0.139 µM,1%,,,,,,
N#Cc1c(N)nc(SCc2csc(N)n2)c(C#N)c1-c1ccc(OCC2CC2)cc1,0.14 µM,17%,1%,1%,,,inactive,,,,,
CCOc1ccc(-c2c(C#N)c(N)nc(SCC(N)=O)c2C#N)cc1,0.345 µM,66%,1%,20%,0.038 µM,,,,,,,
N#Cc1c(N)nc(SCc2cccnc2)c(C#N)c1-c1ccc(OCC2CC2)cc1,0.067 µM,1%,,19%,,,,,,,,0.424 µM
N#Cc1c(N)nc(SCc2cccc(C(N)=O)c2)c(C#N)c1-c1ccc(OCC2CC2)cc1,0.083 µM,69%,25%,1%,0.0127 µM,,,,,,,
N#Cc1c(N)nc(SCc2nnn[nH]2)c(C#N)c1-c1ccc(OCC2CC2)cc1,,25%,1%,1%,,3%,inactive,,,,,
N#Cc1c(N)nc(SCc2nc3ccccc3[nH]2)c(C#N)c1-c1ccc(OCC2CC2)cc1,,12%,6%,1%,,21%,inactive,,,,,
CC(=O)Nc1ccc(-c2c(C#N)c(N)nc(SCC(N)=O)c2C#N)cc1,,92%,,,0.164 µM,17%,,,,0.742 µM,,0.572 µM
CC(C)COc1ccc(-c2c(C#N)c(N)nc(SCC(N)=O)c2C#N)cc1,0.603 µM,1%,,9%,,,,,,,,0.307 µM
N#Cc1c(N)nc(SCC(N)=O)c(C#N)c1-c1ccc(OCC2CC2)cc1,,100%,2%,8%,0.031 µM,31%,,,,,,
CCOc1ccc(-c2c(C#N)c(N)nc(SCc3ncc[nH]3)c2C#N)cc1,0.0082 µM,62%,,,0.0117 µM,,,,,0.085 µM,,0.221 µM
N#Cc1c(N)nc(SCn2cncn2)c(C#N)c1-c1ccc(OCC2CC2)cc1,,1%,1%,1%,,12%,inactive,,,,,
N#Cc1c(N)nc2sc(C(N)=O)c(N)c2c1-c1ccc(OCC2CC2)cc1,,1%,3%,13%,,19%,,,,,,
C=CCOc1ccc(-c2c(C#N)c(N)nc(SCC(N)=O)c2C#N)cc1,0.323 µM,11%,18%,,,,,,,0.444 µM,,
CCOc1ccc(-c2c(C#N)c(N)nc(SCc3ccn[nH]3)c2C#N)cc1,0.021 µM,34%,4%,18%,0.332 µM,,,,,,,
CCOc1ccc(-c2c(C#N)c(N)nc(SCC(=O)NC)c2C#N)cc1,0.104 µM,48%,8%,,0.211 µM,,,,,0.834 µM,,
N#Cc1c(N)nc(SCc2ccn[nH]2)c(C#N)c1-c1ccc(OCC2CC2)cc1,0.552 µM,48%,2%,6%,0.084 µM,,,,,,,
